# STAT1 act – activators of IFN-gamma induced STAT1 signaling; 200,000 tested, 2.6% active; activation (% of control), % at 5.5 µM; NIH 3T3 STAT1-luciferase reporter, luminescence; 100% = IFN-gamma alone, no compound;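 active = activation above the screen-wide mean activation plus 3 SD, cut at about 130% in these data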
# FLuc inh counter – counter-screen for luciferase assay inhibitors: firefly luciferase inhibition; P08659; ATPLite firefly luciferase biochemical luminescence, 10 min; inhibition, % at 10 µM; 200,000 tested, 1.5% active; AID 1006;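 active = inhibition above about 50% when tested at 10 µM, limit read from the data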
# Target sequence (P08659 whole entry, looked up): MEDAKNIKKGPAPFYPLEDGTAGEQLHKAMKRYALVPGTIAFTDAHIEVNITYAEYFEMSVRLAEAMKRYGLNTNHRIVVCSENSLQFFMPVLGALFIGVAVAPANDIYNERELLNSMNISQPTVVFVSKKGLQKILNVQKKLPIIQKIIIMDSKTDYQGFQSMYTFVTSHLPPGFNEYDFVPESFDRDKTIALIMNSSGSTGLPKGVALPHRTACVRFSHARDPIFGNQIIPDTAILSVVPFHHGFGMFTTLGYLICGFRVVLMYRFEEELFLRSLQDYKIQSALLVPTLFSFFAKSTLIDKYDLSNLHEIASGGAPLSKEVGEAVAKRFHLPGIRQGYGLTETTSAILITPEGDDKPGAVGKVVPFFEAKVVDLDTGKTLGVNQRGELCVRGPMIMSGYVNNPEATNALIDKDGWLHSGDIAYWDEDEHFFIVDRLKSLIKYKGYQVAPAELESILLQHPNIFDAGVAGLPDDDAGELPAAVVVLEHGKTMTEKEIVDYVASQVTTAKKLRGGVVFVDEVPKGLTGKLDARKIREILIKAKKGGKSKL
# FLuc stim CS – affects firefly luciferase, flagging false hits in luciferase stimulation screens; 200,000 tested, under 10 active; AID 1027; activation factor at 10 µM; ATPlite luciferase biochemical, luminescence, 10 min; 0 = ATP-free wells, 1 = DMSO control;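 active = luciferase activation factor, scaled between plate controls, of at least 2 with compound at 10 µM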
#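 System: cell-free luciferase reagent; medium: PBS as buffer for the ATP substrate; doses: test compounds dosed from 2 mM stocks in 100% DMSO; incubation: 10 min, room temperature; measured by: luminescence from luciferase reaction; read-out: luciferase activation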
# APP 5'UTR act – activates APP 5'UTR luciferase reporter; 190,000 tested, 1% active; activation, % at 2 µM; SH-SY5Y APP 5'UTR luciferase reporter, luminescence; zero percent = DMSO vehicle wells; AID 1276;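 active = activation above a set limit, based on mean plus 3 SD of controls, cut at about 140% in these data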
# NF-kB neuron act – NF-kB expression increase, human neuronal cells. NF-kB reporter expression; active compounds read high. fold change at 12.5 µM. 190,000 tested, 1.6% active; in the data active = fold change above about 3.3
# Hits are given with their value; - = inactive; . = no result given. Only some compounds are listed: those with a hit (about 4.1% of all), similar ones and a draw of the others.
SMILES,STAT1 act,FLuc inh counter,FLuc stim CS,APP 5'UTR act,NF-kB neuron act
CCc1ccc(NC(=O)c2ccccc2NC(=O)C2CCCO2)cc1 (stereo not drawn),-,-,-,-,-
CC(C)=C1SC(N2CCN(Cc3ccccc3)CC2)=NC1=O,-,-,-,-,-
CCOC(=O)c1ccc(-c2c(C(=O)OCC)oc3cc(O)c(CC)cc3c2=O)o1,-,-,-,-,-
COc1ccc(Nc2nc3ccccc3c(=O)s2)c(OC)c1,-,-,-,-,-
O=C(NC(=S)Nc1ccc2ncccc2c1)c1ccccc1,131,-,-,-,-
Cc1ccc(NC(=O)COC(=O)C(CC(C)C)N2C(=O)C3CC=CCC3C2=O)c(C)c1 (stereo not drawn),-,-,-,-,-
COc1ccc(NC(=O)Nc2cccnc2)cc1,-,58,-,-,-
c1ccc(OCc2nc(-c3ccccc3)no2)cc1,142,-,-,-,-
Cc1cc(NC(=O)c2ccc3c(c2)OCCO3)ccc1NC(=O)c1ccco1,-,82,-,-,-
COc1ccccc1NC(=O)CSc1nnc(-c2ccncc2)o1,-,-,-,-,-
NNc1nc2c(-c3ccc(Cl)cc3)nnn2c2ccccc12,135,-,-,-,-
Cn1c(=O)c2cc(S(=O)(=O)NC(C(=O)NCc3cccnc3)c3ccccc3)ccc2n(C)c1=O (stereo not drawn),-,-,-,-,-
Cc1ccc2c(c1)C(N1CCCC1=O)CC(c1ccco1)N2 (stereo not drawn),-,95,-,-,3.7
CCOC(=O)c1cccnc1SCC(=O)N(CC)c1cccc(C)c1,-,-,-,-,-
Cc1ccnc(NS(=O)(=O)c2ccc(NC(=O)c3ccc([N+](=O)[O-])s3)cc2)n1,-,-,-,-,5.7
Cc1cccc(NC(=O)NC(C)C(c2ccccc2)N2CCN(C)CC2)c1 (stereo not drawn),-,-,-,-,-
CN(C)CCCNC(=O)C(=O)NCC1CCCO1 (stereo not drawn),-,-,-,-,-
Cc1ccc(S(=O)(=O)N2CCOCC2)cc1NC(=O)COC(=O)CCC(=O)c1cccs1,-,-,-,-,-
Nc1nn2cc(-c3ccccc3)nc2c2ccccc12,143.4,84.6,-,197.7,-
COc1cc(OC)cc(C(=O)NCCCN2CCN(CCCNC(=O)c3cc(OC)cc(OC)c3)CC2)c1,-,-,-,-,-
CCOC(=O)c1cc2ccc3ccccc3c2s1,151,-,-,-,-
O=C(Cc1ccccc1)c1nnc(-c2ccccc2)o1,-,-,-,-,-
Cc1ccc(NC(=O)c2cc3ccccc3oc2=O)cc1S(=O)(=O)N(C)C,-,86.7,-,-,-
Cc1ccc(NCCC(=O)c2cccs2)cc1C,142.6,-,-,-,-
CCOC(=O)N1CCC(n2c(SCC(=O)NCCc3ccc(S(N)(=O)=O)cc3)nc3ccccc3c2=O)CC1,-,-,-,-,-
SMILES,STAT1 act,FLuc inh counter,FLuc stim CS,APP 5'UTR act,NF-kB neuron act
Cc1ccc(C(=O)Nc2cccc(C(=O)O)c2)cc1,-,62,-,-,5.3
CC(=O)N1CCN(CC(=O)Nc2ccc([N+](=O)[O-])cc2Br)CC1,-,-,-,-,-
O=C(O)CCCNc1cc(N2CCC3(CC2)OCCO3)c2noc3c2c1C(=O)c1ccccc1-3,143,-,-,-,-
COc1ccccc1Cn1c(/C=C/c2ccccc2)nc2ccccc21,-,-,-,-,-
O=C(NNC(=S)Nc1ccccc1)c1cccs1,130.5,-,-,-,-
N#Cc1c(NCCCO)nc(NCc2ccccc2)c2c1CCN(Cc1ccccc1)C2,-,-,-,-,3.31
c1ccc(OCc2nc(-c3ccncc3)no2)cc1,-,-,-,-,-
Cn1c(N/N=C/c2cc3ccccc3nc2Cl)nc2ccccc21,-,96.0,-,-,-
COC(=O)c1ccc(NC(=O)CCN2CCCCC2)cc1,-,-,-,-,-
COc1ccccc1-n1nnnc1SCc1ccccc1,-,-,-,-,-
O=C(Nc1ccc(Cl)c(Cl)c1)N1CC=CCC1,-,-,-,-,3.5
Nc1nn(-c2cccc(F)n2)cc1-c1ccc(Cl)cc1,-,57,-,251,12
CC(=O)c1cccc(NC(=S)NC(=O)c2ccc(C)cc2)c1,138,-,-,-,3.5
Cc1ccc(S(=O)(=O)NN2C(=O)c3ccccc3NC2c2ccccn2)cc1 (stereo not drawn),-,-,-,-,-
CCOC(=O)N1CCN(Cc2nc3c(c(=O)n(C)c(=O)n3C)n2CCC(C)C)CC1,-,-,-,-,-
Clc1ccc(/C=C/c2ncc3ccccn23)cc1,144,67,-,-,3.7
O=C(O)COc1ccccc1/C=N/NC(=O)c1cc(-c2ccc(F)cc2)nc2ccccc12,-,58.6,-,-,-
CC(C)OC(=O)CSc1nnnn1-c1ccc2c(c1)OCCO2,129,-,-,-,-
Cc1ccc(S(=O)(=O)N2CCN(C(=O)N(C)C)CC2)cc1,-,-,-,-,-
CC(C)CC1CCCCC1OC(=O)C[N+]1(C)CCCCC1 (stereo not drawn),-,-,-,-,-
CC1=C(C(=O)OCCc2ccccc2)C(c2ccsc2)NC(=O)N1C (stereo not drawn),-,-,-,-,-
Cc1nc(-c2ccc(NC(=O)CC(C)C)cc2)cs1,129,68,-,-,-
Cc1onc(-c2ccccc2Cl)c1C(=O)N1C=CC(C(F)(F)Cl)=NCC1,-,-,-,-,-
Nc1nn(-c2cccc(F)n2)cc1-c1ccccc1,-,64,-,213,9.9
CC(C)(C)NC(=O)CN(C(=O)CNC(=O)c1cccs1)c1ccc2c(c1)OCCO2,-,-,-,-,-
SMILES,STAT1 act,FLuc inh counter,FLuc stim CS,APP 5'UTR act,NF-kB neuron act
Cc1cccc(/C(N)=N/OC(=O)CCC2CCCCC2)c1,-,54,-,-,-
CC(=Nc1cccc(O)c1)c1sc2ccccc2c1O,-,53,-,161,10
CC(=O)c1cccc(NC(=O)c2cc3ccccn3n2)c1,-,72,-,-,-
CC1CCN(Cc2nc(-c3ccccc3)no2)CC1,142,.,.,-,3.4
NC(=O)c1c(NC(=S)Nc2ccccc2)sc2c1CCCC2,132,-,-,-,-
CCOc1ccc(NC(=O)c2cnccn2)cc1,-,72,-,150,-
CN(N=Nc1ccc([N+](=O)[O-])cc1)c1ccccc1,139,-,-,-,-
CC(C)(C)c1ccc(C(=O)/C=C2\NC(=O)CS2)cc1,-,89,-,-,6.6
CN(C)c1ccc(C=Nc2ccc(N(C)C)cc2)cc1,144.2,-,-,175.3,-
O=C(NCC1CCCO1)c1ccc(N2CCCCC2)nc1 (stereo not drawn),-,-,-,-,-
CC1Cc2cccc3c(O)c(C(=O)c4nn[nH]n4)c(=O)n1c23 (stereo not drawn),-,-,-,-,-
Cc1nn(C)c(C)c1/C=C/C(=O)c1ccccc1,-,-,-,-,-
CCOC(=O)N1N=C(c2ccc(OC)cc2)CC1(O)C(F)(F)F (stereo not drawn),-,-,-,170.6,-
COc1ccc(CC(=O)N2N=C(c3ccncc3)CC2(O)C(F)(F)F)cc1 (stereo not drawn),-,-,-,-,-
COc1cc(CNc2ccc(CNc3ncn[nH]3)cc2)ccc1OCc1ccccc1,129,-,-,-,-
Cc1ccc(Cn2ccc(NC(=O)c3cc(-c4ccc(F)cc4)on3)n2)cc1,-,-,-,-,-
COc1ccc(/C=N/OCC(=O)N2CCCC2)c(OC)c1,-,-,-,-,-
